An excerpt weighted towards active compounds, which were near 4.1% of everything screened.
KCNK9 block: KCNK9 potassium channel inhibitors, primary screen, HEK293 cells, thallium flux; Potassium channel subfamily K member 9 (Homo sapiens), Q9NPC2; FluxOR thallium flux fluorescence; active compounds read low; B-score at 10 µM; 310,000 compounds, 1.2% hits;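 active = ratio B-score over 3 SD below the library mean, with starting fluorescence within 5 SD of its mean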;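 note: negative B-score means less thallium flux so channel inhibition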
Target sequence (Q9NPC2 whole entry, looked up): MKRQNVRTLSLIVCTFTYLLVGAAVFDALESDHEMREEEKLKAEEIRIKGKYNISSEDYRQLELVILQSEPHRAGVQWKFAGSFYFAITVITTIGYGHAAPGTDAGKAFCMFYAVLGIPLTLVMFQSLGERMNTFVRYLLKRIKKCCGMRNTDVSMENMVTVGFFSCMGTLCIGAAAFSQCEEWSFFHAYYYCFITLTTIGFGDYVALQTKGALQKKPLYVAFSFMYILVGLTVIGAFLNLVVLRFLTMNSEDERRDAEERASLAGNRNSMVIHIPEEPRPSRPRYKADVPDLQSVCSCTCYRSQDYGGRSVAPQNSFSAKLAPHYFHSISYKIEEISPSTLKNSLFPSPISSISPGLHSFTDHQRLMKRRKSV
KCNQ1 act: potentiators or activators of KCNQ1 channel, primary screen, cell-based, thallium flux, high-throughput | Potassium voltage-gated channel subfamily KQT member 1 (Homo sapiens), P51787 | CHO-K1 KCNQ1, thallium flux FluxOR fluorescence; active compounds read high | B-score at 10 µM | 310,000 compounds, 0.35% hits;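 active = fluorescence ratio B-score, a plate-corrected score, at least three library SD, with initial intensity B-score within 5 SD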
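System: Stable KCNQ1 CHO-K1 line | Incubation: 90 min dye loading and 20 min compound exposure, both at room temperature | Measure: Ratio B score | Medium: Assay buffer for compound exposure, DMSO matched across wells | Compound dosing: Single-concentration screen | Probe or stimulus: K+/Tl+ depolarizing stimulus | Measured by: Kinetic FluxOR fluorescence, 10 s baseline plus 110 s post-stimulus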
KCNQ1 block: inhibitors of human KCNQ1 channel, primary screen, cell-based, thallium flux, high-throughput; CHO-K1 KCNQ1, FluxOR thallium flux fluorescence; active compounds read high; Potassium voltage-gated channel subfamily KQT member 1 (Homo sapiens), P51787; B-score at 10 µM; 310,000 compounds, 1.3% hits;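 active = compounds whose thallium flux B-score, printed positive for inhibition, exceeds three library SD while starting fluorescence stays within three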;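 note: channel opened by potassium depolarization with thallium stimulus after 20 min compound exposure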
hERG protect: hERG rescue from dofetilide block, primary screen, cell-based, CHO-hERG, FluxOR thallium flux, dofetilide IC70 | dofetilide IC70 present | activation (rescue from dofetilide block), less the hit threshold, % at 10 µM | 310,000 compounds, 0.51% hits | AID 1511, 2009;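 active = activation above the mean of controls blocked by dofetilide plus 5 SD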;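 note: thallium influx through hERG after potassium depolarization seen as dye fluorescence rise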
KCNK3 block: human KCNK3 channel inhibitors, primary screen, CHO cells, FluxOR thallium flux, B-score | Potassium channel subfamily K member 3 (Homo sapiens), O14649 | FluxOR fluorescence; active compounds read low | B-score at 10 µM | 340,000 compounds, 0.84% hits | AID 602410, 2012;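 active = B-score under library mean minus 4 SD, starting fluorescence ratio at most library mean plus 5 SD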;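 note: more negative B-score means stronger inhibition of thallium flux through KCNK3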
Cl transport mod: KCC2 cotransporter modulators, thallium flux, primary screen, cell-based, HEK293 KCC2, FluoZin-2 fluorescence, MLSMR; Solute carrier family 12 member 5 (Homo sapiens), Q9H2X9; KCC2 cells, thallium flux FluoZin-2 fluorescence; B-score of Tl+ flux slope (higher = more flux/activation; lower = inhibition) at 10 µM; 190,000 compounds, 2.2% hits;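 active = thallium flux slope and its plate-corrected score both differing from the plate sample mean at a set confidence after two filtering rounds, in either direction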;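 note: slope of fluorescence scaled to starting intensity during 10 to 20 s after thallium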
KCNQ1 inh valid: KCNQ1 potassium channel inhibitors, confirmation, cell-based, Tl flux, duplicate; KCNQ1 cell line, FluxOR thallium flux fluorescence; 1,600 compounds, 93% hits; inhibition, % at 10 µM; AID 588353, 2011; shares compounds with KCNQ1 block;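 active = primary screen active, with duplicate mean exceeding buffer control mean plus 3 SD of buffer wells, cut at about 28% in these data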;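 note: 0% = buffer control ratio and 100% = XE991 inhibitor control ratio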
CHO KCNQ1 ctr: thallium flux effects in parental CHO cells, counter-screen for KCNQ1 inhibitor project, cell-based, Tl flux. AID 588366, 2011. fluorescence ratio (Tl flux) at 10 µM. 1,600 compounds, 21% hits. shares compounds with KCNQ1 block. parental CHO-K1, FluxOR thallium flux fluorescence ratio; active compounds read low; zero means no signal rise above baseline;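 active = mean of duplicate thallium-flux fluorescence ratios in parental host cells more than 5 SD below the buffer control mean, cut at about 0.38 in these data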;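 note: ratio is peak minus minimum fluorescence divided by baseline fluorescence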
KCNQ2 spec: KCNQ2 channel inhibition, selectivity assay for KCNQ1 inhibitor project, cell-based | AID 651746, 2012 | KCNQ2 cells, FluxOR thallium flux fluorescence | shares compounds with KCNQ1 block | 1,600 compounds, 71% hits | inhibition, % at 10 µM;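 active = mean percent inhibition of the KCNQ2 thallium signal more than 5 SD above the buffer-only control wells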;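 note: KCNQ2 expressed in CHO cells; 0% = buffer control wells and 100% = XE-991 inhibitor control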
KCNQ1-KCNE1 inh: KCNQ1/KCNE1 channel inhibition, selectivity assay for KCNQ1 inhibitor project, CHO-K1 cells, thallium flux, FluxOR; shares compounds with KCNQ1 block; inhibition, % at 10 µM; 1,600 compounds, 77% hits; FluxOR thallium flux fluorescence;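 active = mean percent inhibition of duplicate wells above the buffer-only control mean plus 3 SD of those controls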;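 note: 0% = buffer only wells and 100% = XE-991 inhibitor control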
* = called active by the depositor; i = inactive; . = no result given; + = active, no number.

SMILES	KCNK9 block	KCNQ1 act	KCNQ1 block	hERG protect	KCNK3 block	Cl transport mod	KCNQ1 inh valid	CHO KCNQ1 ctr	KCNQ2 spec	KCNQ1-KCNE1 inh
O=C(COC(=O)c1ncc(Cl)c(Cl)c1Cl)Nc1cccnc1Cl	i	i	i	-9	i	.	.	.	.	.
CC(C)CCN1C(=O)c2cccc3c(N)ccc(c23)C1=O	i	i	24*	-42	i	.	+	0.0055*	i	i
Cc1ccc(OCCN2CCN(c3ncnc4sc(C)c(C)c34)CC2)cc1	i	i	11*	-19	-11*	.	126*	0.37*	140%*	108%*
CC(C)(C)c1csc(NC(=O)Cc2ccc(S(=O)(=O)N3CCOCC3)s2)n1	i	i	9*	-7	i	.	72*	0.47	i	96%*
O=C(CCCc1c[nH]c2ccccc12)NCC1COc2ccccc2O1 (stereo not given)	i	i	10*	-9	i	-1.8	62*	0.44	74%*	78%*
COc1ccc(OC)c(CNS(=O)(=O)c2c(C)nc3scc(C)n3c2=O)c1	i	i	i	-2	i	.	.	.	.	.
CCN(C(=O)CN1CCCCC1C)c1c(N)n(Cc2ccccc2)c(=O)[nH]c1=O (stereo not given)	.	.	.	.	i	.	.	.	.	.
CC(C)(C)C(=O)COC(=O)c1cc(-c2ccncc2)nc2ccccc12	i	i	7*	-18	i	-0.96	52*	0.42	92%*	48%*
CCCCn1c(SCC(N)=O)nc2c(sc3ccccc32)c1=O	i	i	i	-6	i	0.6	.	.	.	.
Fc1ccc(F)c(NC(=S)NCCc2ccccc2)c1	i	i	7*	-5	i	-1.6	53*	0.56	81%*	71%*
FC(F)(F)c1cccc(NC(=S)NCC2COc3ccccc3O2)c1 (stereo not given)	i	i	7*	-22	i	0.11	58*	0.49	65%*	44%*
Cn1cnc(S(=O)(=O)NCc2ccccc2)c1	i	i	i	-10	i	0.75	.	.	.	.
COC(=O)c1[nH]c2cc(C)ccc2c1NC(=O)CN1CCCc2ccccc21	i	i	8*	-12	i	-0.13	72*	0.44	93%*	82%*
Oc1ccc(-c2n[nH]c(C(F)(F)F)c2-c2ccccc2)c(O)c1	i	i	8*	-20	i	-0.087	156*	0.37*	i	182%*
CCOC(=O)C(C(=O)Cc1ccccc1)c1ccccc1 (stereo not given)	.	.	.	.	i	.	.	.	.	.
CN(C)c1ncc(CN2CCC(C(=O)Nc3ccc(-n4cccn4)cc3)CC2)s1	i	i	i	-2	i	.	.	.	.	.

Screens: PubChem BioAssay, several laboratories
